# RORA act – activators of orphan receptor RORA, primary screen, cell-based, luminescence. Nuclear receptor ROR-alpha (Homo sapiens), P35398. CHO-K1 Gal4-RORA LBD luciferase reporter; percent increase over mock-subtracted basal signal. actives 1.5% (n = 65,000). activation, % at 10 µM;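 active means activation above the mean of all tested compounds plus 3 SD, cut at about 49% in these data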;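 further: 0% = DMSO-treated RORA cells and 100% = added signal equal to DMSO minus mock-transfected cells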
# SF1 activator – activators of human SF-1, primary screen, cell-based, CHO-K1, Gal4-SF-1 LBD, luciferase luminescence. CHO-K1 Gal4-SF-1 LBD luciferase reporter; % increase over DMSO SF-1-specific signal. activation, % at 10 µM. actives 1.9% (n = 65,000). AID 522, 2006;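 active means activation above the mean activation of all tested compounds plus 3 SD, cut at about 50% in these data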
# Target sequence (Q13285 whole entry, looked up, the tested form may be a part): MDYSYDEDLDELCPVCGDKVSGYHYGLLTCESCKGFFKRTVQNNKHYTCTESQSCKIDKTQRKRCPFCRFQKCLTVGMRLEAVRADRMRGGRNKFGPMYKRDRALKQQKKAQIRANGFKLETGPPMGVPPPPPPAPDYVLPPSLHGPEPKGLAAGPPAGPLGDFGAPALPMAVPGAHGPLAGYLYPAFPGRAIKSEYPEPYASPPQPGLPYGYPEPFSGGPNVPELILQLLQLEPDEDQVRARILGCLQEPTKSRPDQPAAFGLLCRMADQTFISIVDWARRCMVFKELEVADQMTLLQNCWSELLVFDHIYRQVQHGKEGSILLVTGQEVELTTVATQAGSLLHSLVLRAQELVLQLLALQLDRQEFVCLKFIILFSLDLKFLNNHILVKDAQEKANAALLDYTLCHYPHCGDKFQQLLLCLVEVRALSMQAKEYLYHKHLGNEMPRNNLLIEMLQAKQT
#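 Material: Transient Gal4-SF-1 LBD reporter, CHO-K1 | Input: 4,000 cells/well | Dosing: One dose, 10 µM compound, 1% DMSO | Incubation: 20 h compound treatment, 37 °C | Detection: SteadyLite luciferase luminescence | Evaluation: Percent activation relative to DMSO median and mock-transfected background | Benchmarks: DMSO-treated SF-1-transfected cells as negative, DMSO-treated mock-transfected cells lacking SF-1 as background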
# JNK3 inh – JNK3 kinase activity inhibitors, primary screen, biochemical, human, purified enzyme; Mitogen-activated protein kinase 10 (Homo sapiens), P53779; HTS; actives 0.61% (n = 60,000); inhibition, % at 8 µM; in the data active means inhibition above about 17%;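 further: 0% = DMSO and 100% = reference inhibitor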
# D1 allo mod – D1 CRE-luciferase signal change, two-sided – cell-based, HEK293 D1, dopamine EC30, D1 allosteric modulator project, primary screen. D(1A) dopamine receptor (Homo sapiens), P21728. dopamine EC30 potentiation; actives deviate in either direction. B-score at 10 µM. actives 5.9% (n = 58,000);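 active means luminescence count or its row- and column-corrected plate score outside the 99.7% band of the plate's sample wells, on either side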
# HEK293 NFkB inh – inhibitors of PMA/ionomycin-induced NF-kB reporter, primary screen, antigen receptor NF-kB inhibitor project, cell-based, HEK-293 luciferase reporter, luminescence; HEK-293 NF-kB luciferase reporter; AID 465, 2006; inhibition, % at 3 µM; actives 0.21% (n = 62,000);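 active means inhibition above the mean of all tested compounds plus 3 SD, cut at about 40% in these data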;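 further: 0% = stimulated DMSO wells and 100% = 10 µM reference inhibitor 5653914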
#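 System – HEK-293 cells with stable firefly luciferase reporter driven by four HIV NF-kB elements · Doses – one dose, 3 µM · Schedule – 1 h compound pre-incubation, 16 h PMA/ionomycin at 37 °C · Technique – luminescence from luciferase substrate reagent · Measure – percent inhibition normalized per plate to DMSO and reference-inhibitor controls · Replicates – tested once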
# D1 PAM confirm – D1 receptor positive allosteric modulators, retest, confirmation, cell-based, HEK293 D1, CRE-luciferase, duplicate. actives 88% (n = 2,200). shares compounds with D1 allo mod. dopamine EC30 potentiation; active compounds read high. AID 642, 2007. luminescence at 10 µM;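 active means luminescence in either of two replicates above the same-plate mean plus 3 SD of the low-dose dopamine control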
# D1 ag no DA – D1 receptor agonism without dopamine, confirmation, mechanism study for D1 allosteric modulator project, cell-based, HEK293 D1, CRE-luciferase, secondary assay 1; shares compounds with D1 allo mod; luminescence, no dopamine; active compounds read high; luminescence at 10 µM; actives 0.8% (n = 1,900); AID 646, 2007; in the data active means luminescence above about 3900
# Isoprot counter – isoproterenol response counter-screen activity for D1 modulators. actives 63% (n = 2,200). calls only at 10 µM. HEK293 D1 CRE-luciferase, isoproterenol EC30 counter-screen. AID 647. shares compounds with D1 allo mod;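 active means luminescence in either replicate above plate mean of wells with a partly effective reference agonist dose plus 3 SD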;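 further: isoproterenol raises cAMP through native beta-adrenoceptor Gs so signal bypasses D1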
# Active calls of the source: *; i = inactive; nt = not tested or not shown; + = active, no number. A selection: hits, their analogues and other compounds. The true share with any hit is near 7.9%.
SMILES,RORA act,SF1 activator,JNK3 inh,D1 allo mod,HEK293 NFkB inh,D1 PAM confirm,D1 ag no DA,Isoprot counter
CCNc1nc(SCC(=O)OC)nc(N2CCOCC2)n1,-8,10,nt,6.4*,14,18868*,1512,+
O=C(O)C1CCCCC1C(=O)NCCc1ccncc1 (stereo not given),5,2,-6,0.33,18,nt,nt,nt
Cc1noc(NS(=O)(=O)c2ccc(N/C=C/C(=O)c3ccc4c(c3)OCO4)cc2)c1C,8,13,4,8.5*,-10,13260*,1840,+
O=C(Nc1ccc2oc(=O)ccc2c1)c1cccnc1,-2,7,0,nt,8,nt,nt,nt
CCCCN(C)CCNC(=O)c1ccc2c(c1)NC(=O)C(N1CCCCC1)S2 (stereo not given),0,0,0,0.12,12,nt,nt,nt
O=C1CCC(C(=O)O)(c2ccccc2)C1 (stereo not given),-10,-5,0,-1,8,nt,nt,nt
COc1ccc(CCNc2nnc(Sc3nnnn3-c3ccccc3)s2)cc1OC,-69,-68,-1,5.3*,13,10264*,1392,i
CCCSc1nc2c(cnn2-c2ccc(C)cc2)c(=O)[nH]1,-10,-14,-1,10*,11,20136*,1696,+
CCc1ccccc1Nc1nc(N)nc(COC(=O)c2cccn2C)n1,28,31,3,0.87,-17,nt,nt,nt
O=C(CSc1nnc2ccccn12)Nc1ccccc1C(=O)NC1CC1,-6,-1,-2,nt,18,nt,nt,nt
CCNc1nc2c(c(=O)n(Cc3ccccc3)c(=O)n2C)n1Cc1ccccc1,-2,10,5,4.4*,22,8220*,1508,+
CCOC(=O)c1c(N)c(C#N)cn1-c1ccccc1,-19,-4,4,20*,1,19404*,1788,+
CCN(CC)c1ccc(NC(=O)C(C)C)cc1,-24,11,-9,-0.22,6,nt,nt,nt
Cc1ccc(O)c(-c2cc3ccccc3[nH]2)c1,29,-5,6,0.76,7,nt,nt,nt
CCOC(=O)N1CCN(C(=O)c2sc3nc(-c4ccc(F)cc4)cn3c2C)CC1,5,1,3,nt,14,nt,nt,nt
CCn1c(=N)c(C(=O)NC)cc2c(=O)n3cccc(C)c3nc21,-1,-4,-9,-1.2,10,nt,nt,nt
OCCN(CCO)c1nc(N2CCCCC2)c2nc(N(CCO)CCO)nc(N3CCCCC3)c2n1,-12,-21,3,11*,nt,11976*,1696,+
COc1ccc(CCNC(=O)COC(=O)c2cnccn2)cc1,-7,0,4,-2,4,nt,nt,nt
COc1ccc(C(=O)Nc2nccs2)cc1OC,44,1,16,2.7,-4,nt,nt,nt
COc1ccc(-c2nn(-c3ccccc3)cc2CO)cc1OC,-7,18,4,6.7*,12,13160*,1752,+
COc1nc(-c2ccc(Cl)cc2)ccc1-c1noc(-c2ccncc2)n1,1,-3,2,nt,20,nt,nt,nt
COc1ccc(-c2cc(=O)oc3c(C)c(O)c(CN(C)C)cc23)cc1,-5,9,-1,3.6*,6,9264*,1600,i
CCN(CC)c1ccc2cc(C(=O)Nc3ccccn3)c(=O)oc2c1,-22,11,-15,nt,nt,nt,nt,nt
CCOC(=O)c1cnn(-c2cc(C)nc3c(-c4ccccc4)cnn23)c1N,14,0,4,0.83,16,nt,nt,nt
Cn1c(=O)[nH]c(=O)c2c1nc(NC1CCCCC1)n2Cc1ccccc1,6,-36,-3,6.8*,12,8436*,1500,+
SMILES,RORA act,SF1 activator,JNK3 inh,D1 allo mod,HEK293 NFkB inh,D1 PAM confirm,D1 ag no DA,Isoprot counter
C=CCNC(=O)C1CC(=O)N(c2ccc(OCC(=O)Nc3ccccc3)cc2)C1 (stereo not given),1,10,-2,-0.29,-5,nt,nt,nt
O=C(c1cn(-c2ccccc2)nc1-c1cccs1)N1CCN(c2ccccn2)CC1,42,16,3,-0.23,7,nt,nt,nt
COc1ccc(-c2cc(C(F)F)n3ncc(C(=O)N4CCN(C(=O)c5ccco5)CC4)c3n2)cc1,30,-18,5,9.4*,15,13496*,1536,+
COC(=O)c1ccc(OCCn2cnc3ccccc3c2=O)cc1,31,21,15,5.2*,-3,9464*,2040,i
O=c1c2cn[nH]c2nc(SCc2ccc3c(c2)OCCO3)n1-c1ccccc1,12,6,nt,7.9*,8,11032*,1768,+
COc1ccc(-c2cc(N)n(S(=O)(=O)c3c(F)c(F)c(F)c(F)c3F)n2)cc1OC,-25,-30,-7,4.9*,20,11216*,1688,+
CCCSc1nc2c(cnn2-c2ccccc2)c(=O)[nH]1,3,-5,-4,11*,10,17784*,1636,+
Cc1ccc(NC(=O)CSc2nnc(CCCCCNC(=O)OC(C)(C)C)o2)c(C)c1,7,-2,-7,-0.075,2,nt,nt,nt
c1ccc(-c2oc3ncnc(NCCN4CCOCC4)c3c2-c2ccccc2)cc1,6,8,0,0.45,14,nt,nt,nt
COc1ccc(NC2c3ncccc3C(=O)N2Cc2ccccc2)c(OC)c1 (stereo not given),-27,-2,1,19*,11,14524*,1572,+
Cn1c(NC(=O)c2cccc(C(F)(F)F)c2)cc(=O)n(C)c1=O,2,-8,9,7*,11,17760*,1560,+
Cc1csc2c(C#N)c(=O)c3c(n12)CCC3,8,-2,10,4.4*,6,6564*,1476,i
COc1ccc(CNC(=O)c2cc(-c3ccc(OC)c(OC)c3)on2)cc1,-18,-7,-2,1.4,13,nt,nt,nt
CC1(C)Cc2nc(N3CCOCC3)c(C#N)cc2CO1,2,8,7,2.8*,9,9156*,nt,i
Cc1cccnc1NC(=O)Nc1cccc(C(F)(F)F)c1,-5,-5,-4,1.3,21,nt,nt,nt
CN(C)C(=O)CSc1nnc([C@H](Cc2c[nH]c3ccccc23)NC(=O)OC(C)(C)C)o1,10,-15,1,0.002,10,nt,nt,nt
Cc1cc(=O)[nH]c(=S)n1-c1ccccc1,39,14,3,0.64,4,nt,nt,nt
COc1ccc(OC)c(CN2C(=O)c3ccccc3C2C(=O)NCc2cccnc2)c1 (stereo not given),-2,-6,1,nt,10,nt,nt,nt

# Assay outcomes deposited in PubChem by several laboratories.
